# This is a sample that favours compounds with a hit; in the whole collection about 2% have one here.
# M5 antag: antagonists of human muscarinic M5 receptor (CHRM5); P08912; CHO-hM5 cells, Fluo-8 calcium fluorescence, ACh EC80; inhibition, % at 3 µM; 0.59% of 360,000 active; AID 624040;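 active means inhibition above a per-plate cutoff, the mean of that plate's test compounds plus 3 SD, cut at about 27% in these data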;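 further: 0% = acetylcholine EC80 with DMSO and 100% = DMSO without agonist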
# M5 PAM: positive allosteric modulators of human muscarinic M5 receptor | 0.3% of 360,000 active | CHO-K1 hM5, Fluo-8 calcium, ACh EC20 PAM; 0% = ACh EC20, 100% = ACh EC100 | activation, % at 3 µM;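 active means activation above the run cutoff, the mean activation of all test compounds plus 3 SD, cut at about 18% in these data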
#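 System: CHO-K1 cell line with stable human muscarinic M5 receptor expression | Also added: EC20 acetylcholine as agonist stimulus | Compound: One concentration, 3 µM final (nominal) | Timing: Fluo-8 loading 80 min at 37 °C plus 30 min room temperature | Measured by: Fluo-8 calcium dye fluorescence, kinetic read | Read-out basis: % activation, ACh-normalized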
# CHRM5 agonist: agonists of human muscarinic M5 receptor (CHRM5); P08912; CHO-K1 hM5 cells, Fluo-8 calcium fluorescence; 0% DMSO wells, 100% maximal acetylcholine response; activation, % at 3 µM; 0.19% of 360,000 active;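 active means activation above the run's mean over test compounds plus 3 SD, cut at about 23% in these data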;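 further: signal is peak over basal fluorescence ratio across the kinetic read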
# M1 ag: activates human CHRM1 receptor | activation, % at 3 µM | CHO-K1 hM1, Fluo-8 calcium fluorescence, agonist mode; 0% DMSO, 100% acetylcholine EC100 | 0.33% of 360,000 active | P11229;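 active means activation above the run's mean compound activation plus 3 SD, cut at about 16% in these data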;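 further: peak over basal fluorescence ratio within a 140 s kinetic read after compound addition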
# Target sequence (P11229 whole entry, looked up): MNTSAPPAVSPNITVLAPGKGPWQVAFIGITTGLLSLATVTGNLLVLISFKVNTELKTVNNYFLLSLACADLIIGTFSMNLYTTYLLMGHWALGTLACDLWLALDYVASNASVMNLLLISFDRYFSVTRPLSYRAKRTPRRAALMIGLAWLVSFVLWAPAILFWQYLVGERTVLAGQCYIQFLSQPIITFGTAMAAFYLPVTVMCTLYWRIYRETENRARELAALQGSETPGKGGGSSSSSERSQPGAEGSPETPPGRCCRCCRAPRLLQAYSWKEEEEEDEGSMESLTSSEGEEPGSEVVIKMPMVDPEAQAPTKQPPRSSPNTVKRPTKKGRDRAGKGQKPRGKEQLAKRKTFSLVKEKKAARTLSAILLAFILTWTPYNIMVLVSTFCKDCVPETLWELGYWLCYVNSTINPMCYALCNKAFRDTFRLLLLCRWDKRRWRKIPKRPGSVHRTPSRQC
# M1 antag: antagonists of human M1 muscarinic receptor; AID 588852; inhibition, % at 3 µM; CHO-K1 hM1, Fluo-8 calcium fluorescence, ACh EC80 antagonist; P11229; 1.3% of 360,000 active;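 active means percent inhibition above its own plate's cutoff, namely the mean of that plate's compound wells plus 3 SD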;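 further: peak over basal fluorescence ratio during 140 s after agonist addition; 0% = ACh EC80 plus DMSO and 100% = DMSO alone without agonist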
# CHRM1 PAM: potentiates human M1 receptor response to acetylcholine; AID 588819; 0.088% of 360,000 active; activation, % at 3 µM; CHO-K1 hM1, Fluo-8 calcium fluorescence, ACh EC20; 0% = ACh EC20, 100% = maximal ACh; P11229; in the data active means activation above about 19%, passing the limit was not always enough
# * marks the source's active call; other numbers are inactive results; nt = no result shown.
SMILES,M5 antag,M5 PAM,CHRM5 agonist,M1 ag,M1 antag,CHRM1 PAM
O=S(=O)(c1ccc(F)cc1)c1snnc1-c1ccccc1,8.9,-9.7,-10.1,-13.0,-8.1,-4.7
Cc1ccccc1CN1CCC(n2nccc2NC(=O)c2cccnc2)CC1,-5.2,-2.0,-4.7,-5.3,1.6,7.4
CCN(CC)C(=O)c1ccc(COc2ccc(Cl)c(C)c2)o1,31.0*,-22.6,2.1,4.2,31.9*,-9.8
CN(C)C1=NC[C@H](Cc2ccccc2)N1CCCC1CCCC1,5.2,-11.2,-9.0,-8.8,11.3,-9.4
CN(C)CCCNC(=O)N1c2ccccc2Sc2ccccc21,100.1*,-34.1,-24.1,-10.8,100.3*,-28.2
O=C1/C(=C/c2ccc(O)c(O)c2)SC(=S)N1Nc1ccccc1,22.5,-16.0,23.0,12.9,15.3,-2.6
CCCc1cnc(Nc2nc(C(N)Cc3ccc(OC)cc3)cs2)nc1 (stereo not given),11.9,-0.4,6.5,5.4,-10.5,19.2
C#CCN1[C@@H]2CCN(C2)c2cc(Br)ccc2S1(=O)=O,3.0,-3.4,0.4,-5.9,-7.5,1.3
Cc1cc(N2CCOCC2)ccc1/C=C\[N+](=O)[O-],30.8*,2.4,15.9,2.9,18.5,11.0
COc1ccc(Cn2c(-c3ccc(Br)cc3)c[n+]3ccccc23)cc1,12.8,-12.8,-9.1,-11.3,41.6*,-28.6
CCCC1CC(C)(C(=O)CSc2n[nH]c(-c3ccccc3)n2)OC1=O (stereo not given),6.3,-3.4,1.6,-1.6,30.1*,-14.9
O=S(=O)(c1ccccc1)N1CCN(c2ccccc2)CC1,-9.8,1.8,0.0,-2.2,-13.4,11.5
CN1CCN(CC(=O)Nc2c(C(=O)c3ccccc3)oc3ccccc23)CC1,2.3,0.6,-8.2,-14.3,59.7*,-37.6
CSc1ccccc1OCc1cc(C(=O)N2CCC(Oc3cccnc3)CC2)no1,3.5,-16.0,0.0,-1.3,39.2*,-19.0
Cc1[nH]c2ccccc2c1/C=N/NC(=O)c1cc(-c2ccncc2)nc2ccccc12,24.1,31.1*,1.1,-1.4,10.5,11.0
COc1ccc(S(=O)(=O)N2CCN(C(=O)c3ccccc3Cc3ccccc3)CC2)cc1OC,2.4,-5.4,-0.4,-2.8,-5.9,-3.5
Cc1ccc(S(=O)(=O)N(C)c2ccc(OCC(=O)Nc3nc4c(ccc5ccccc54)s3)cc2)cc1,3.5,-1.4,-0.7,-2.4,1.9,-2.5
Cc1ccc(OCCN2CCN(c3ncnc4sc(C)c(C)c34)CC2)cc1,31.9*,-13.6,3.5,-3.7,17.3*,-10.9
CN(C)CC#CCC(O)(c1ccccc1)c1ccccc1,23.9,-31.1,-18.9,-7.1,87.1*,-23.9
CC(C)CCNC(=O)c1cc(S(=O)(=O)N2CCC3(CC2)OCCO3)ccc1F,4.3,-2.2,1.3,-1.7,-9.7,1.5
Cc1[nH]c2ccccc2c1C(=O)C(=O)NCCOc1ccccc1,1.9,-6.7,1.4,-3.2,-0.6,1.4
COc1cc2ccc(NC(C)=O)cc2cc1OC,-7.4,4.7,0.9,-2.4,-13.5,7.8
COC(=O)C(/C=N/OCc1ccc([N+](=O)[O-])cc1)NC(=O)c1cccc(Cl)c1 (stereo not given),-0.9,-9.8,33.8*,24.7*,4.3,3.9
CCCCn1c(N)c(N(CC(C)C)C(=O)Cc2ccc(S(=O)(=O)N3CCOCC3)s2)c(=O)[nH]c1=O,4.2,-2.3,7.5,16.9*,10.5,-4.3
CCOc1ccc(Cl)cc1-c1cc(C(=O)Nc2ccc(Br)cc2)[nH]n1,14.4,-3.0,-0.2,-4.6,-2.9,-2.6
CCN(CC)CC#CCC(O)(c1ccccc1)c1ccc(Br)cc1 (stereo not given),11.4,-16.9,-8.1,-4.3,91.7*,-23.0
O=C(Nc1ccc2c(c1)CCC2)C1CCN(c2c3c(nc4ncnn24)CCC3)CC1,-2.9,-2.9,-5.5,-4.8,-2.0,2.6
COC(=O)c1ccc(COC(=O)c2ccc(CS(=O)(=O)c3ccc(C)cc3)cc2)cc1,11.2,-2.9,-1.5,-2.9,22.2*,-9.9

# Source: PubChem
